Results from ChEMBL document CHEMBL3808334, “Synthesis and in vitro evaluation of novel triazine analogues as anticancer agents and their interaction studies with bovine serum albumin” (Eur J Med Chem, 2016).

Tests used:
Type in all cases: functional
M14 = experiment: Growth inhibition of human M14 cells incubated for 48 hrs by sulforhodamine B assay; conditions: M14, 48 h
In short: (§1)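 Cells were plated at 5,000–40,000 per well according to doubling time and preincubated 24 h at 37 °C in 5% CO2; time-zero plates were then TCA-fixed. Five concentrations (10-fold or ½-log dilutions, DMSO stock) were incubated 48 h. Cells were TCA-fixed, stained with 0.4% SRB and read at 515 nm. GI50 was taken where [(Ti−Tz)/(C−Tz)]×100 = 50.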

[1] = Growth inhibition of human SNB19 cells assessed as cell growth at 10^-5 M incubated for 48 hrs by sulforhodamine B assay; conditions: SNB-19, 48 h, read-out: Activity
[2] = Growth inhibition of human UO31 cells incubated for 48 hrs by sulforhodamine B assay; conditions: UO-31, 48 h; in short: as §1
NCI-H522 [3] = experiment: Growth inhibition of human NCI-H522 cells assessed as cell growth at 10^-4 M incubated for 48 hrs by sulforhodamine B assay; conditions: NCI-H522, 48 h, read-out: Activity
A549 = experiment: Growth inhibition of human A549/ATCC cells assessed as cell growth at 10 uM incubated for 48 hrs by sulforhodamine B assay; conditions: A549, 48 h, read-out: Activity
In short: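 One-dose screen at 10 µM final. Cells are plated at 5,000–40,000 per well according to doubling time and preincubated 24 h at 37 °C, 5% CO₂. Compound (DMSO stock diluted in medium with 50 µg/ml gentamicin) is then added for 48 h. Growth percent is read by sulforhodamine B staining, absorbance at 515 nm.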

MDA-MB-435 = experiment: Growth inhibition of human MDA-MB-435 cells assessed as cell growth at 10^-5 M incubated for 48 hrs by sulforhodamine B assay; conditions: MDA-MB-435, 48 h, read-out: Activity
[4] = Growth inhibition of human SW620 cells incubated for 48 hrs by sulforhodamine B assay; conditions: SW-620, 48 h; in short: as §1
NCI-H226 = experiment: Growth inhibition of human NCI-H226 cells incubated for 48 hrs by sulforhodamine B assay; conditions: NCI-H226, 48 h; in short: as §1
NCI/ADR-RES = experiment: Growth inhibition of human NCI/ADR-RES cells assessed as cell growth at 10 uM incubated for 48 hrs by sulforhodamine B assay; conditions: read-out: Activity
K562 = experiment: Growth inhibition of human K562 cells assessed as cell growth at 10^-5 M incubated for 48 hrs by sulforhodamine B assay; conditions: K562, 48 h, read-out: Activity
[5] = Growth inhibition of human MOLT4 cells incubated for 48 hrs by sulforhodamine B assay; conditions: MOLT-4, 48 h; in short: as §1
[6] = Growth inhibition of human SNB19 cells assessed as cell growth at 10^-4 M incubated for 48 hrs by sulforhodamine B assay; conditions: SNB-19, 48 h, read-out: Activity
[7] = Growth inhibition of human RXF393 cells assessed as cell growth at 10^-7 M incubated for 48 hrs by sulforhodamine B assay; conditions: RXF 393, 48 h, read-out: Activity
[8] = Growth inhibition of human Hs 578T cells assessed as cell growth at 10 uM incubated for 48 hrs by sulforhodamine B assay; conditions: read-out: Activity
SN12C = experiment: Growth inhibition of human SN12C cells assessed as cell growth at 10^-7 M incubated for 48 hrs by sulforhodamine B assay; conditions: read-out: Activity
[9] = Growth inhibition of human SF268 cells assessed as cell growth at 10^-7 M incubated for 48 hrs by sulforhodamine B assay; conditions: SF-268, 48 h, read-out: Activity
EKVX = experiment: Growth inhibition of human EKVX cells assessed as cell growth at 10^-7 M incubated for 48 hrs by sulforhodamine B assay; conditions: read-out: Activity
In short: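 Cells seeded at 5,000–40,000/well according to doubling time and preincubated 24 h at 37 °C, 5% CO2. Time-zero plates were TCA-fixed. DMSO concentrate was diluted in medium with 50 µg/ml gentamicin to give five concentrations (10-fold or ½ log steps), then exposed 48 h. Cells were TCA-fixed, stained with 0.4% SRB and read at 515 nm. Percent growth was taken against time-zero and control; GI50, TGI and LC50 derived.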

[10] = Growth inhibition of human LOXIMVI cells incubated for 48 hrs by sulforhodamine B assay; conditions: LOX IMVI; in short: as §1
NCI-H322M = experiment: Growth inhibition of human NCI-H322M cells assessed as cell growth at 10 uM incubated for 48 hrs by sulforhodamine B assay; conditions: read-out: Activity
SK-MEL-28 = experiment: Growth inhibition of human SK-MEL-28 cells assessed as cell growth at 10^-4 M incubated for 48 hrs by sulforhodamine B assay; conditions: SK-MEL-28, 48 h, read-out: Activity
NCI-H522 [11] = experiment: Growth inhibition of human NCI-H522 cells incubated for 48 hrs by sulforhodamine B assay; conditions: NCI-H522, 48 h; in short: as §1
[12] = Growth inhibition of human SKOV3 cells assessed as cell growth at 10^-7 M incubated for 48 hrs by sulforhodamine B assay; conditions: SK-OV-3, 48 h, read-out: Activity
[13] = Growth inhibition of human OVCAR3 cells assessed as cell growth at 10^-4 M incubated for 48 hrs by sulforhodamine B assay; conditions: OVCAR-3, 48 h, read-out: Activity
[14] = Growth inhibition of human OVCAR8 cells assessed as cell growth at 10 uM incubated for 48 hrs by sulforhodamine B assay; conditions: OVCAR-8, 48 h, read-out: Activity
[15] = read-out: LC50 (the source's name)
[16] = read-out: pLC50 (the source's name) (converted)

## c1ccc2[nH]c(-c3ccc(Nc4nc(N5CCCCC5)nc(N5CCOCC5)n4)cc3)nc2c1
M14; read-out: GI50
  GI50: 2.05 µM
M14; [15]
  CC50: 15.6 µM
M14; read-out: TGI
  TGI: 4.72 µM
M14; read-out: pGI50 (converted)
  GI50: 2.04 µM
M14; [16]
  CC50: 15.5 µM
M14; read-out: pTGI (converted)
  TGI: 4.68 µM
[1]
  growth at 10 µM: 13%
[2]
  LC50: > 100 µM
[2]; read-out: GI50
  GI50: 2 µM
[2]; read-out: TGI
  TGI: 5.14 µM
[2]; read-out: pGI50 (converted)
  GI50: 2 µM
[2]; [16]
  CC50: > 100 µM
[2]; read-out: pTGI (converted)
  TGI: 5.13 µM
NCI-H522 [3]
  growth at 100 µM: -29%
A549
  growth at 10 µM: 13.9%
MDA-MB-435
  growth at 10 µM: -48%
[4]; read-out: GI50
  GI50: 2.34 µM
[4]; [15]
  CC50: 74.7 µM
[4]; read-out: TGI
  TGI: 5.87 µM
[4]; read-out: pGI50 (converted)
  GI50: 2.34 µM
[4]; [16]
  CC50: 74.1 µM
[4]; read-out: pTGI (converted)
  TGI: 5.89 µM
NCI-H226; read-out: GI50
  GI50: 3.2 µM
NCI-H226; [15]
  CC50: > 100 µM
NCI-H226; read-out: TGI
  TGI: 17.7 µM
NCI-H226; read-out: pGI50 (converted)
  GI50: 3.16 µM
NCI-H226; [16]
  CC50: > 100 µM
NCI-H226; read-out: pTGI (converted)
  TGI: 17.8 µM
NCI/ADR-RES
  growth at 10 µM: 45.6%
K562
  growth at 10 µM: -21%
[5]; read-out: GI50
  GI50: 2.73 µM
[5]; [15]
  CC50: > 100 µM
[5]; read-out: TGI
  TGI: 7.89 µM
[5]; read-out: pGI50 (converted)
  GI50: 2.75 µM
[5]; [16]
  CC50: > 100 µM
[5]; read-out: pTGI (converted)
  TGI: 7.94 µM
[6]
  growth at 100 µM: -1%
[7]
  growth at 0.1 µM: 91%
[8]
  growth at 10 µM: -12.6%
SN12C
  growth at 0.1 µM: 94%
[9]
  growth at 0.1 µM: 98%
EKVX
  growth at 0.1 µM: 93%
[10]; read-out: GI50
  GI50: 1.75 µM
[10]; [15]
  CC50: 7.31 µM
[10]; read-out: TGI
  TGI: 3.58 µM
[10]; read-out: pGI50 (converted)
  GI50: 1.74 µM
[10]; [16]
  CC50: 7.24 µM
[10]; read-out: pTGI (converted)
  TGI: 3.55 µM
NCI-H322M
  growth at 10 µM: 35%
SK-MEL-28
  growth at 100 µM: -54%
NCI-H522 [11]; read-out: GI50
  GI50: 2.36 µM
NCI-H522 [11]; [15]
  CC50: > 100 µM
NCI-H522 [11]; read-out: TGI
  TGI: 6.22 µM
NCI-H522 [11]; read-out: pGI50 (converted)
  GI50: 2.34 µM
NCI-H522 [11]; [16]
  CC50: > 100 µM
NCI-H522 [11]; read-out: pTGI (converted)
  TGI: 6.17 µM
[12]
  growth at 0.1 µM: 101%
[13]
  growth at 100 µM: -49%
[14]
  growth at 10 µM: 45.7%
